Assay outcomes from PubChem.
CHO parental Ca = counter-screen: ATP calcium response change in parental CHO cells. parental CHO-K1, ATP-induced calcium, Fluo-8 fluorescence. inhibition, % at 5.6 µM. 330,000 compounds, 0.63% hits. AID 463079;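 active = inhibition above that plate's mean sample inhibition plus 3 SD, cut at about 26% in these data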
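Test system: parental CHO cells; detection: calcium-sensitive Fluo-8 fluorescence; evaluation: percent inhibition of calcium signal; also added: ATP as calcium-mobilizing challenge; repeats: one well per compound; control set: ATP-challenged DMSO wells low, unchallenged DMSO wells high; compound: single nominal dose of 5.6 µM per compound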
OX1R antag-1 = blocks the human orexin 1 receptor; O43613; OX1R-expressing cells, FRET antagonist read-out; inhibition, % at 6.6 µM; 330,000 compounds, 1.8% hits; AID 485270; in the data active = inhibition mostly above about 38%, no sharp cut-off; inactive = mostly below about 40%
TAAR1 agonist = agonists of human TAAR1. 360,000 compounds, 0.99% hits. activation, % at 3 µM. CHO RD-HGA16 TAAR1, Fluo-8 calcium fluorescence; vehicle wells 0%, saturating PEA agonist 100%;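 active = activation above the mean activation of all test compounds in the run plus 3 SD, cut at about 38% in these data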
Target sequence (Q96RJ0 whole entry, looked up): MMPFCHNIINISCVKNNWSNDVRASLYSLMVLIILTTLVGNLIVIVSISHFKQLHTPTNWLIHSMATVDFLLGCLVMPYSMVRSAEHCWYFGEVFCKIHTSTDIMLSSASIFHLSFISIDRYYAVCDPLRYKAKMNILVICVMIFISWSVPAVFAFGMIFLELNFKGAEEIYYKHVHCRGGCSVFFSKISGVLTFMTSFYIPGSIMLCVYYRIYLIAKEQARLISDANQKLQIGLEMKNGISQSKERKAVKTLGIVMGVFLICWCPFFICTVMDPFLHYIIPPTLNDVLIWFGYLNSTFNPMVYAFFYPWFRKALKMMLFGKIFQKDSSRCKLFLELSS
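Assay system – CHO-derived RD-HGA16 cells with stable Gα16 and human TAAR1 · Compound dosing – one-point dosing at 3 µM (nominal) · Incubation – 17-24 h seeding, 75 min 37 °C dye, 30 min RT · Measured by – kinetic Fluo-8 calcium fluorescence · Control set – DMSO vehicle as 0%, PEA at EC100 as 100% · Repeats – single well for each compound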
OX1R antag-2 = antagonists of human orexin 1 receptor; CHO/OX1R cells, Fluo-8 calcium fluorescence, orexin A; inhibition, % at 5 µM; O43613; 330,000 compounds, 0.43% hits;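 active = inhibition above its plate's threshold, mean inhibition of all tested compounds on the plate plus 3 SD, cut at about 37% in these data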
GalR3 antag = human GalR3 antagonism. HEK293 GalR3-CNG cAMP membrane potential fluorescence; galR3 body fused to GalR1 C-terminus. inhibition, % at 3 µM. 360,000 compounds, 0.44% hits;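 active = inhibition above the screen-wide average plus 3 SD, cut at about 13% in these data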;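 note: forskolin and galanin both at EC90 stimulate the cells; cAMP rise reported by CNG channel membrane potential dye signal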
Target sequence (O60755 1-299 limits assumed): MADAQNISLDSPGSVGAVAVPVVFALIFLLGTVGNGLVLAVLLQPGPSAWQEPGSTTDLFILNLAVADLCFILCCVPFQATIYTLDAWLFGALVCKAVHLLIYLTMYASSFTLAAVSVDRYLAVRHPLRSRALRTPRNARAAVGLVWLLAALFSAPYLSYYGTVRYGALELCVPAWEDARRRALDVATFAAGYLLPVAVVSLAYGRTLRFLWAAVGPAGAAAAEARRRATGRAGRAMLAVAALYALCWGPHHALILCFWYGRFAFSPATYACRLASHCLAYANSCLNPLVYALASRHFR
TAAR1 antagonist = antagonists of human TAAR1. inhibition, % at 3 µM. 360,000 compounds, 1.5% hits. CHO RD-HGA16 TAAR1, Fluo-8 calcium fluorescence, antagonist. Q96RJ0;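 active = inhibition above a per-plate cutoff, the mean inhibition of test compounds on that plate plus 3 SD, cut at about 49% in these data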
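Test system: RD-HGA16 CHO cells with stable hTAAR1 and Gα16 / Probe or stimulus: EC80 β-phenethylamine stimulus / Times: seeding 17-24 h prior, 75-min 37 °C, 30-min RT dye loading / Detection: Fluo-8 calcium-sensitive fluorescence / Read-out basis: % inhibition scaled between DMSO and EC80 PEA controls / Repeats: singlicate, one well per test compound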
Hits are given with their value; i = inactive; nt = no result given. Sampled rows, rich in hits. Any-hit rate of the full collection: about 4.2%.

SMILES	CHO parental Ca	OX1R antag-1	TAAR1 agonist	OX1R antag-2	GalR3 antag	TAAR1 antagonist
COc1ccc2oc(=N)c(C(=O)Nc3ccccc3)cc2c1	i	76	i	i	i	i
COC(=O)C(C(=O)Nc1cc(C)on1)C1CCCCCC1 (configuration not stated)	i	i	i	i	i	i
COC(=O)C(CCSC)NC(=O)CNS(=O)(=O)c1ccc(F)cc1 (configuration not stated)	i	i	i	i	i	i
Cc1ccccc1CSCC(=O)Nc1ccccc1-c1ccccc1	i	i	i	i	i	i
O=C(NCc1ccccn1)Nc1cc(Cl)cc(Cl)c1	29	i	i	i	i	i
CSc1ccccc1NC(=O)c1cc(-c2ccco2)on1	i	65.9	i	i	i	i
Cc1noc(C)c1CSCC(=O)Oc1ccc(N(C)S(=O)(=O)c2ccc(Cl)cc2)cc1	i	i	i	i	i	53
CCCCCOc1ccccc1C(=O)NCC(=O)O	i	i	i	i	i	i
O=C(NCc1cccnc1)c1cc(C2CCCN(C(=O)c3ccccn3)C2)on1 (configuration not stated)	nt	nt	i	nt	i	i
COc1ccccc1N(Cc1ccccc1)S(=O)(=O)c1cccc(C(=O)Nc2ccc(C)cn2)c1	i	i	i	i	i	50
COc1cc(/C=C/C(=O)OCC(=O)N2c3ccccc3NC(=O)C2(C)C)cc(OC)c1OC	i	39	i	i	i	64
CN(C)C(/C=C/Nc1ccc(Br)cc1)=C(C#N)C#N	i	i	i	i	i	i
CCOc1ccccc1C(=O)Nc1cccc2ccccc12	i	53	i	i	i	i
FC(F)Sc1ccc(NC(=S)NCC2CCCCC2)cc1	i	i	i	i	i	50
COc1ccccc1NS(=O)(=O)c1cccc(NC(=O)NCCCl)c1	i	i	i	i	i	i
O=C(NCc1ccccn1)C1CCCN(S(=O)(=O)c2cccc3nsnc23)C1 (configuration not stated)	i	121	i	i	i	i
CCN(CC(=O)Nc1c(F)cccc1F)C(=O)CNC(=O)COc1ccccc1	i	i	i	i	i	i
COc1ccc(NS(=O)(=O)c2ccc(Cl)c(NC(=O)c3cccnc3Cl)c2)cc1	i	i	i	i	i	i
S=c1[nH]nc(-c2cccs2)n1/N=C/c1c(Cl)cccc1Cl	34	108	48	51	i	53
Fc1ccc(CNc2ncccn2)cc1	i	i	i	i	i	i
Cc1ccc2[nH]c3c(N4CCN(Cc5ccccc5)CC4)ncnc3c2c1	i	79.6	i	i	i	i
CCC/C(=C1/c2ccccc2C(=O)N1c1ccccc1)c1ccc2[nH]ccc2c1	i	i	i	i	i	58
CC(=O)Nc1cc(OC(C)=O)c2nonc2c1OC(C)=O	i	85	i	i	i	i
CCOc1ccc2c(c1)C(c1ccc(C)o1)=NNC(c1ccncc1)=N2	i	i	i	i	i	i
CCN1/C(=C/C=C/c2oc3ccc(-c4ccccc4)cc3[n+]2CC)Oc2ccc(-c3ccccc3)cc21	101.0	i	530.6	105.0	i	104.8
SMILES	CHO parental Ca	OX1R antag-1	TAAR1 agonist	OX1R antag-2	GalR3 antag	TAAR1 antagonist
CN(C)c1ccc2c(c1)Sc1cc(N(C)C)ccc1N2C(=O)c1ccccc1	38	i	i	i	i	i
O=[N+]([O-])c1ccc(-c2nc(-c3ccncc3)no2)cc1	i	64	i	i	i	i
Cc1cccc2ccccc12	nt	nt	i	nt	i	i
CCOC(=O)CNC(=O)CSc1nnnn1-c1ccc(C)c(C)c1	i	i	i	i	i	i
CCOC(=O)C1=CCN(S(=O)(=O)c2ccc(C)cc2)C1c1ccc(Br)cc1 (configuration not stated)	nt	nt	i	nt	i	i
N#CC(c1ccc(F)cc1)c1ccc(C(=O)c2ccc(F)cc2)cc1 (configuration not stated)	i	i	i	i	i	56.0
CC(=O)Nc1nonc1NC(C)=O	i	i	i	i	i	i
Cc1cc(C)nc(NN=CC2=C(N3CCOCC3)/C(=C/c3ccc(Cl)cc3)CC2)n1	nt	nt	i	nt	i	i
COc1ccc(/C=C/C(=O)c2ccc(C)c([N+](=O)[O-])c2)cc1O	i	i	i	i	i	i
OCCCCNCc1ccc(OCc2ccc(Cl)cc2Cl)cc1	i	i	38	i	i	i
CCOC(=O)N1CCN(c2nc(-c3cccc(OC)c3)cc(C(F)(F)F)n2)CC1	i	i	i	i	i	i
N#Cc1nc(Cc2cccc3ccccc23)oc1N1CCOCC1	i	i	nt	i	nt	nt
CCOc1ccc(S(=O)(=O)N(CC(=O)NCc2cccnc2)c2ccc(C)cc2)cc1	i	i	i	i	i	i
C[C@@H]1CN(Cc2nc(-c3cccs3)no2)C[C@H](C)O1	i	i	i	i	i	i
COc1ccccc1-c1cnc(C(O)c2ccc(C)c(F)c2)[nH]1 (configuration not stated)	nt	nt	i	nt	i	i
C=CCOc1ccc(/C=C2/C(=O)ON=C2C)cc1OC	i	i	38	i	i	i
CCCC(=O)Nc1cccc(S(=O)(=O)N(C)c2ccccc2)c1	i	i	i	i	i	i
CCC(C)(C)n1nnnc1CN(Cc1cccs1)Cc1cc2cc(OC)ccc2[nH]c1=O	i	i	i	i	i	i
Cc1csc(=O)n1CC(=O)OCC(=O)NNC(=O)c1ccc([N+](=O)[O-])cc1	i	76	i	i	i	i
COc1ccc(OC)c(S(=O)(=O)N2CCC(C(=O)Nc3cccc(C(F)(F)F)c3)CC2)c1	i	i	i	i	i	53
O=C(c1ccc(CSc2nc3ccncc3[nH]2)cc1)N1CCCCC1	i	i	i	i	i	i
COCCn1c(SCC(=O)NCc2ccco2)nnc1-c1c[nH]c2ccccc12	i	i	i	i	nt	i
Cc1cc(C)n(CC(O)COc2ccccc2C)n1 (configuration not stated)	i	i	i	i	i	i
CC(=O)Nc1cc(-c2ccccc2)cn2c(-c3ccc(F)cc3)cnc12	nt	nt	i	nt	i	49.5
Cc1ccccc1-c1nc2sc3c(c2c(=O)n1N)CCCC3	i	i	i	i	i	i
O=C(C1CCN(S(=O)(=O)c2cccc3nsnc23)CC1)N1CC=C(c2ccccc2)CC1	i	i	i	i	i	56
COc1ccc(NC(=O)NCc2ccccn2)c(OC)c1	i	i	i	i	i	i
